Measured values published in paper PMC4467529 (Bioorganic & medicinal chemistry, 2015).
“Also recorded” adds a separate entry of the source.

Key:
iNOS = iNOS (Mus musculus, UniProt P29477); assay: iNOS inhibitory assay in LPS-induced mouse macrophages; assay type: cell-based; settings: LPS-induced RAW264.7 macrophages
[1] = In vitro cytotoxicity, Neutral Red assay; assay type: cell-based; settings: pig, LLC-PK11 pig kidney epithelial cells
Outline: (§1)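 Cells were kept in RPMI-1640 with 10% bovine calf serum and amikacin 60 mg/L at 37 °C, 5% CO₂. They were seeded at 25,000 cells/well and grown 24 h, then exposed 48 h to test compound diluted in serum-free medium, tested up to 25 μg/ml. Viability was read by Neutral Red, as % decrease versus vehicle. IC50 came from dose curves, in triplicate, with doxorubicin as reference.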

[2] = In vitro cytotoxicity, Neutral Red assay; assay type: cell-based; settings: African green monkey, Vero cells (kidney fibroblasts)
Outline: as §1

[3] = In vitro cytotoxicity, Neutral Red assay; assay type: cell-based; settings: human, SK-OV-3 ovary carcinoma cells
Outline: (§2)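 Cells grown in RPMI-1640 with 10% bovine calf serum and amikacin (60 mg/L), 37°C, 5% CO₂, 95% humidity. Seeded at 25,000 cells/well, grown 24 h. Test samples diluted in serum-free medium, exposure 48 h. Viable cells counted by Neutral Red uptake; % viability loss against vehicle control. IC50 from dose curves, triplicate, means reported.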

[4] = In vitro cytotoxicity, Neutral Red assay; assay type: cell-based; settings: human, BT-549 breast ductal carcinoma cells
Outline: as §1

[5] = In vitro cytotoxicity, Neutral Red assay; assay type: cell-based; settings: human, KB oral epidermal carcinoma cells
Outline: as §2

[6] = In vitro cytotoxicity, Neutral Red assay; assay type: cell-based; settings: human, SK-MEL malignant melanoma cells
Outline: as §1

NF-κB = assay type: cell-based, human; settings: for IC50: Homo sapiens, SW1353, read-out: NF-κB IC50; for NF-κB inhibitory activity (in words): PMA-induced SW1353 cells
Outline: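 SW1353 cells were grown in DMEM/F12 with 10% FBS and electroporated with an NF-κB luciferase plasmid (50 μg/mL; 160 V, one 70-ms pulse). They were plated at 1.25 × 10⁵ cells/well for 24 h. […] Parthenolide was the reference; Sp-1 served as control factor.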

[7] = cited from earlier work
rat paw edema = assay: Carrageenan-induced rat paw edema assay; assay type: in vivo
Outline: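 Adult albino rats of both sexes (120–150 g), pre-hydrated with 3 ml water by gavage, in groups of five. Test compound or ketorolac tromethamine was suspended in distilled water with a few drops of Tween 80 and given i.p. 1 h before 1% carrageenan s.c. into the right hind subplantar paw. Controls got saline/Tween 80.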

| iNOS inhibitory activity (in words) (iNOS) | IC50 (NF-κB) | Structure (SMILES) | IC50 at 48 h [1] | IC50 at 48 h [2] | IC50 at 48 h [3] | IC50 at 48 h [4] | IC50 at 48 h [5] | IC50 at 48 h [6] | NF-κB inhibitory activity (in words) (NF-κB) | anti-inflammatory and antinociceptive activities (in words) [7] | in vivo anti-inflammatory activity (in words) (rat paw edema; rat paw edema, compared to ketorolac) | Edema thickness ±SEM, 1h (rat paw edema; rat, 30 mg/kg intraperitoneally, 1h after induction) | Edema thickness ±SEM, 2h (rat paw edema; rat, 30 mg/kg intraperitoneally, 2h after induction) | Edema thickness ±SEM, 3h (rat paw edema; rat, 30 mg/kg intraperitoneally, 3h after induction) | Edema thickness ±SEM, 4h (rat paw edema; rat, 30 mg/kg intraperitoneally, 4h after induction) |
| --- | --- | --- | --- | --- | --- | --- | --- | --- | --- | --- | --- | --- | --- | --- | --- |
|  | > 25 µg/mL | O=c1oc2ccccc2n1CCCCCN1CCN(CCCCn2c(=O)oc3ccccc32)CC1 [Compound 5o, 3-(5-(4-(4-(2-oxobenzo[d]oxazol-3(2H)-yl)butyl)piperazin-1-yl)pentyl)benzo[d]oxazol-2(3H)-one] | > 25 µg/mL |  | > 25 µg/mL | > 25 µg/mL | > 25 µg/mL | > 25 µg/mL |  |  |  |  |  |  |  |
|  | > 25 µg/mL | O=c1oc2ccccc2n1CCCCN1CCN(CCn2c(=O)oc3ccccc32)CC1 [Compound 5c, 3-(2-(4-(4-(2-oxobenzo[d]oxazol-3(2H)-yl)butyl)piperazin-1-yl)ethyl)benzo[d]oxazol-2(3H)-one] | > 25 µg/mL | > 25 µg/mL | > 25 µg/mL | > 25 µg/mL | > 25 µg/mL | > 25 µg/mL |  |  |  |  |  |  |  |
|  | > 25 µg/mL | O=c1oc2ccccc2n1CCCN1CCN(CCn2c(=O)oc3ccccc32)CC1 [Compound 5a, 3-(3-(4-(2-(2-oxobenzo[d]oxazol-3(2H)-yl)ethyl)piperazin-1-yl)propyl)benzo[d]oxazol-2(3H)-one] | > 25 µg/mL | > 25 µg/mL | > 25 µg/mL | > 25 µg/mL | > 25 µg/mL | > 25 µg/mL |  |  |  |  |  |  |  |
|  | > 25 µg/mL | O=c1sc2ccccc2n1CCCN1CCN(CCn2c(=O)sc3ccccc32)CC1 [Compound 5b, 3-(3-(4-(2-(2-oxobenzo[d]thiazol-3(2H)-yl)ethyl)piperazin-1-yl)propyl)benzo[d]thiazol-2(3H)-one] |  | > 25 µg/mL | > 25 µg/mL | > 25 µg/mL | > 25 µg/mL | > 25 µg/mL |  |  |  |  |  |  |  |
|  | > 25 µg/mL | O=c1oc2ccccc2n1CCCCCCN1CCN(CCCn2c(=O)oc3ccccc32)CC1 [Compound 5m, 3-(3-(4-(6-(2-oxobenzo[d]oxazol-3(2H)-yl)hexyl)piperazin-1-yl)propyl)benzo[d]oxazol-2(3H)-one] | > 25 µg/mL | > 25 µg/mL | > 25 µg/mL | > 25 µg/mL | > 25 µg/mL | > 25 µg/mL |  |  |  |  |  |  |  |
|  | > 25 µg/mL | O=c1sc2ccccc2n1CCCCN1CCN(CCn2c(=O)sc3ccccc32)CC1 [Compound 5d, 3-(2-(4-(4-(2-oxobenzo[d]thiazol-3(2H)-yl)butyl)piperazin-1-yl)ethyl)benzo[d]thiazol-2(3H)-one] | > 25 µg/mL | > 25 µg/mL | > 25 µg/mL | > 25 µg/mL | > 25 µg/mL | > 25 µg/mL |  |  |  |  |  |  |  |

The remaining lines, values behind:

| Structure (SMILES) | iNOS inhibitory activity (in words) (iNOS) | IC50 (NF-κB) | IC50 at 48 h [1] | IC50 at 48 h [2] | IC50 at 48 h [3] | IC50 at 48 h [4] | IC50 at 48 h [5] | IC50 at 48 h [6] | NF-κB inhibitory activity (in words) (NF-κB) | anti-inflammatory and antinociceptive activities (in words) [7] | in vivo anti-inflammatory activity (in words) (rat paw edema; rat paw edema, compared to ketorolac) | Edema thickness ±SEM, 1h (rat paw edema; rat, 30 mg/kg intraperitoneally, 1h after induction) | Edema thickness ±SEM, 2h (rat paw edema; rat, 30 mg/kg intraperitoneally, 2h after induction) | Edema thickness ±SEM, 3h (rat paw edema; rat, 30 mg/kg intraperitoneally, 3h after induction) | Edema thickness ±SEM, 4h (rat paw edema; rat, 30 mg/kg intraperitoneally, 4h after induction) |
| --- | --- | --- | --- | --- | --- | --- | --- | --- | --- | --- | --- | --- | --- | --- | --- |
| O=c1sc2ccccc2n1CCCCN1CCN(CCCCn2c(=O)sc3ccccc32)CC1 [Compound 3f, 3,3′-(piperazine-1,4-diylbis(butane-4,1-diyl))bis(benzo[d]thiazol-2(3H)-one)] | no activity |  | > 25 µg/mL | > 25 µg/mL | > 25 µg/mL | > 25 µg/mL | > 25 µg/mL | > 25 µg/mL |  |  |  |  |  |  |  |
| O=c1oc2ccccc2n1CCN1CCN(CCn2c(=O)oc3ccccc32)CC1 [Compound 3a, 3,3′-(piperazine-1,4-diylbis(ethane-2,1-diyl))bis(benzo[d]oxazol-2(3H)-one)] |  | > 25 µg/mL | > 25 µg/mL | > 25 µg/mL | > 25 µg/mL | > 25 µg/mL | > 25 µg/mL | > 25 µg/mL |  |  |  |  |  |  |  |
| O=c1sc2ccccc2n1CCCCCCN1CCN(CCCn2c(=O)sc3ccccc32)CC1 [Compound 5n, 3-(3-(4-(6-(2-oxobenzo[d]thiazol-3(2H)-yl)hexyl)piperazin-1-yl)propyl)benzo[d]thiazol-2(3H)-one] |  |  | > 25 µg/mL | > 25 µg/mL | > 25 µg/mL |  | > 25 µg/mL |  | moderately active |  |  |  |  |  |  |
| O=C(c1ccccc1)c1ccc2[nH]c(=O)sc2c1 [Compound S-14080] |  |  |  |  |  |  |  |  |  | superior to acetylsalicylic acid and equivalent to glafenine |  |  |  |  |  |
| O=c1sc2ccccc2n1CCCN1CCN(CCCn2c(=O)sc3ccccc32)CC1 [Compound 3d, 3,3′-(piperazine-1,4-diylbis(propane-3,1-diyl))bis(benzo[d]thiazol-2(3H)-one)] |  | > 25 µg/mL |  | > 25 µg/mL | > 25 µg/mL | > 25 µg/mL | > 25 µg/mL | > 25 µg/mL |  |  |  |  |  |  |  |
| O=c1sc2ccccc2n1CCCCN1CCN(CCCn2c(=O)sc3ccccc32)CC1 [Compound 5j, 3-(3-(4-(4-(2-oxobenzo[d]thiazol-3(2H)-yl)butyl)piperazin-1-yl)propyl)benzo[d]thiazol-2(3H)-one] |  |  |  |  |  |  |  |  | moderately active |  |  |  |  |  |  |
| O=c1oc2ccccc2n1CCCCCCN1CCN(CCCCn2c(=O)oc3ccccc32)CC1 [Compound 5q, 3-(6-(4-(4-(2-oxobenzo[d]oxazol-3(2H)-yl)butyl)piperazin-1-yl)hexyl)benzo[d]oxazol-2(3H)-one] |  |  | > 25 µg/mL | > 25 µg/mL | > 25 µg/mL | > 25 µg/mL | > 25 µg/mL | > 25 µg/mL |  |  |  |  |  |  |  |
| O=c1oc2ccccc2n1CCCCN1CCN(CCCCn2c(=O)oc3ccccc32)CC1 [Compound 3e, 3,3′-(piperazine-1,4-diylbis(butane-4,1-diyl))bis(benzo[d]oxazol-2(3H)-one)] | no activity | > 25 µg/mL | > 25 µg/mL | > 25 µg/mL | > 25 µg/mL | > 25 µg/mL | > 25 µg/mL | > 25 µg/mL |  |  |  |  |  |  |  |
| O=c1sc2ccccc2n1CCN1CCN(CCn2c(=O)sc3ccccc32)CC1 [Compound 3b, 3,3′-(2,2′-(piperazine-1,4-diyl)bis(ethane-2,1-diyl))dibenzo[d]thaizol-2(3H)-one] |  | > 25 µg/mL | > 25 µg/mL | > 25 µg/mL | > 25 µg/mL | > 25 µg/mL | > 25 µg/mL | > 25 µg/mL |  |  |  |  |  |  |  |
| c1ccc2sc(SCCCCN3CCN(CCCCSc4nc5ccccc5s4)CC3)nc2c1 [Compound 8b, 1,4-bis(4-(benzo[d]thiazol-2-ylthio)butyl)piperazine] |  |  | > 25 µg/mL | > 25 µg/mL | > 25 µg/mL | > 25 µg/mL |  |  |  |  | significant anti-inflammatory and analgesic activity; also recorded: most active dimer; also recorded: promising in vivo activity which was comparable to indomethacin and ketorolac | 56.48 ± 2.14 ×10^−2 mm | 55.6 ± 2.09 ×10^−2 mm | 61.32 ± 1.67 ×10^−2 mm | 103.54 ± 1.77 ×10^−2 mm |
| O=c1oc2ccccc2n1CCCCCCN1CCN(CCCCCCn2c(=O)oc3ccccc32)CC1 [Compound 3i, 3,3′-(piperazine-1,4-diylbis(hexane-6,1-diyl))bis(benzo[d]oxazol-2(3H)-one)] |  | > 25 µg/mL | > 25 µg/mL | > 25 µg/mL | > 25 µg/mL |  | > 25 µg/mL |  | devoid of any activity |  |  |  |  |  |  |
| O=c1oc2ccccc2n1CCCCCN1CCN(CCCCCn2c(=O)oc3ccccc32)CC1 [Compound 3g, 3,3′-(piperazine-1,4-diylbis(pentane-5,1-diyl))bis(benzo[d]oxazol-2(3H)-one)] |  |  | > 25 µg/mL |  | > 25 µg/mL | > 25 µg/mL | > 25 µg/mL | > 25 µg/mL |  |  |  |  |  |  |  |
| O=c1oc2ccccc2n1CCCN1CCN(CCCn2c(=O)oc3ccccc32)CC1 [Compound 3c, 3,3′-(piperazine-1,4-diylbis(propane-3,1-diyl))bis(benzo[d]oxazol-2(3H)-one)] |  |  | > 25 µg/mL | > 25 µg/mL | > 25 µg/mL | > 25 µg/mL | > 25 µg/mL | > 25 µg/mL |  |  |  |  |  |  |  |
| O=c1oc2ccccc2n1CCCCCN1CCN(CCn2c(=O)oc3ccccc32)CC1 [Compound 5e, 3-(5-(4-(2-(2-oxobenzo[d]oxazol-3(2H)-yl)ethyl)piperazin-1-yl)pentyl)benzo[d]oxazol-2(3H)-one] |  |  | > 25 µg/mL | > 25 µg/mL | > 25 µg/mL | > 25 µg/mL | > 25 µg/mL | > 25 µg/mL |  |  |  |  |  |  |  |
| O=c1sc2ccccc2n1CCCCCCN1CCN(CCn2c(=O)sc3ccccc32)CC1 [Compound 5h, 3-(6-(4-(2-(2-oxobenzo[d]thiazol-3(2H)-yl)ethyl)piperazin-1-yl)hexyl)benzo[d]thiazol-2(3H)-one] |  |  |  |  |  |  |  |  | moderately active |  |  |  |  |  |  |
